In ChEMBL document CHEMBL2034961, “Kinase inhibitory potencies and in vitro antiproliferative activities of N-10 substituted pyrrolo[2,3-a]carbazole derivatives” (Bioorg Med Chem Lett, 2012):
pIC50: −log10 of the molar value.

How the values were obtained:
[1] = biological target: T1, Serine/threonine-protein kinase pim-1 (Homo sapiens, UniProt P11309); assay: Inhibition of Pim-1 using RSRHSSYPAGT as substrate assessed as residual activity at 10 uM after 30 mins
Method in brief: (§1)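 Each Pim isoform (Pim-1, Pim-2, Pim-3) was assayed in duplicate by a previously published method. Compounds were tested at single concentrations of 10 and 1, and results are given as percent residual kinase activity.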
Target sequence in this assay (P11309 whole entry, looked up, canonical isoform): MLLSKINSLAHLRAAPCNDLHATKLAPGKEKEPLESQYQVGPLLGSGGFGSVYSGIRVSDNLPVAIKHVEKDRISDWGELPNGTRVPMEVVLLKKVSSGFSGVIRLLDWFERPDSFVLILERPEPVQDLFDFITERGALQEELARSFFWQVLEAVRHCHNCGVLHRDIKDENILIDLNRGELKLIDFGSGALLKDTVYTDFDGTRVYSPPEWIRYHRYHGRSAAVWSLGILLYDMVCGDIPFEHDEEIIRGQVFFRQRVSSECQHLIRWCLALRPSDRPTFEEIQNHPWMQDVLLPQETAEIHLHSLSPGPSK

[2] = biological target: T1, Serine/threonine-protein kinase pim-1; assay: Inhibition of Pim-1 using RSRHSSYPAGT as substrate assessed as residual activity at 1 uM after 30 mins; method in brief: as §1
Target sequence in this assay (P11309 whole entry, looked up, canonical isoform): as above

[3] = biological target: T1, Serine/threonine-protein kinase pim-1; assay: Inhibition of Pim-1 using RSRHSSYPAGT as substrate after 30 mins
Method in brief: (§2)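 Kinase assays on each Pim isoform were run in duplicate by a previously published method.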
Target sequence in this assay (P11309 whole entry, canonical isoform): as the sequence (P11309 whole entry, looked up, canonical isoform) above

[4] = biological target: Serine/threonine-protein kinase pim-2 (Homo sapiens) (UniProt Q9P1W9); assay: Inhibition of Pim-2 using RSRHSSYPAGT as substrate assessed as residual activity at 10 uM after 30 mins; method in brief: as §1
Chain of Serine/threonine-protein kinase pim-2 (Homo sapiens) (Q9P1W9 whole entry, looked up): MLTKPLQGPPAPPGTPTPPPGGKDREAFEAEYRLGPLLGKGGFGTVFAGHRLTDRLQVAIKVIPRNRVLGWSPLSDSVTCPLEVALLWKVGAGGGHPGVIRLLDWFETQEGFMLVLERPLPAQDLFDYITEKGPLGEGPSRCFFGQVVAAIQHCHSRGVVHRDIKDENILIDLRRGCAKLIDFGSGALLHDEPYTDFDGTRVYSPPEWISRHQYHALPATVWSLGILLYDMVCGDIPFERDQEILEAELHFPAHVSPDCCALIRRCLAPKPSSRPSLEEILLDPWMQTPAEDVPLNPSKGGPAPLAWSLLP

[5] = biological target: Serine/threonine-protein kinase pim-2 (Homo sapiens) (UniProt Q9P1W9); assay: Inhibition of Pim-2 using RSRHSSYPAGT as substrate assessed as residual activity at 1 uM after 30 mins; method in brief: as §1
[6] = biological target: T2, Serine/threonine-protein kinase pim-3 (Homo sapiens, UniProt Q86V86); assay: Inhibition of Pim-3 using RSRHSSYPAGT as substrate assessed as residual activity at 10 uM after 30 mins; method in brief: as §1
[7] = biological target: T2, Serine/threonine-protein kinase pim-3; assay: Inhibition of Pim-3 using RSRHSSYPAGT as substrate assessed as residual activity at 1 uM after 30 mins; method in brief: as §1
[8] = biological target: T2, Serine/threonine-protein kinase pim-3; assay: Inhibition of Pim-3 using RSRHSSYPAGT as substrate after 30 mins; method in brief: as §2
[9] = Cytotoxicity against human fibroblasts by resazurin reduction test; type: cell-based; conditions: Fibroblast
Method in brief: (§3)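 Antiproliferative effect read by resazurin reduction. Cells were a human fibroblast primary culture, PA1 (ovarian carcinoma), and PC3 and DU145 (prostatic carcinoma).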

[10] = tested on: PA-1; assay: Cytotoxicity against human PA1 cells by resazurin reduction test; type: functional, cell-based; method in brief: as §3
[11] = tested on: PC-3; assay: Cytotoxicity against human PC3 cells by resazurin reduction test; type: functional, cell-based; method in brief: as §3
[12] = tested on: DU-145; assay: Cytotoxicity against human DU145 cells by resazurin reduction test; type: functional, cell-based; method in brief: as §3

Compound | Activity [1] [%] | Activity [2] [%] | pIC50 [3] | Activity [4] [%] | Activity [5] [%] | Activity [6] [%] | Activity [7] [%] | pIC50 [8] | pIC50 [9] | pIC50 [10] | pIC50 [11] | pIC50 [12]
N#CCCCCn1c2ccccc2c2ccc3c(C=O)c[nH]c3c21 | 1 | 3 | 7.34 | 40 | 32 | 2 | 3 | 7.39 | 4.84 | 5.10 | 4.80 | 4.70
CN(C)CCCCn1c2ccccc2c2ccc3c(C=O)c[nH]c3c21 | 10 | 24 | 7.12 | 22 | 74 | 1 | 7 | 7.10 | 6.20 | 6.31 | 6.19 | 6.02
CC(C)(C)OC(=O)NCCCCn1c2ccccc2c2ccc3c(C=O)c[nH]c3c21 | 4 | 23 | 6.33 | 54 | 97 | 3 | 16 | 6.70 | 4.76 | 4.83 | 4.88 | 4.91
